Only some compounds are listed: those with a hit (about 1.4% of all), similar ones and a draw of the others.
UBC9 SUMO inh – SUMOylation inhibition. P63279. HTRF SUMOylation assay, SAE1/SAE2 + UBC9, in vitro. inhibition, % at 35 µM. actives 0.36% (n = 290,000). AID 2006; in the data active means inhibition above about 50%, passing the limit was not always enough
Target sequence (P63279 whole entry, looked up): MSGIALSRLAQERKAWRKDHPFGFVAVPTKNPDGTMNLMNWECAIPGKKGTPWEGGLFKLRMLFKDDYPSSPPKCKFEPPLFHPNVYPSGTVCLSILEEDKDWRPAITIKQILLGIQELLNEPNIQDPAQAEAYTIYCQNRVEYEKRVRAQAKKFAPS
CTSL1 counter – counter-screen for PFM18AAP inhibitors: inhibitors of F. hepatica cathepsin L1; actives 0.49% (n = 300,000); recombinant F. hepatica cathepsin L1, Z-Leu-Arg-MCA fluorescence; inhibition, % at 5.96 µM;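 active means inhibition above the mean of all tested compounds plus 3 SD, set per screening campaign, cut at about 17% in these data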;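 further: 0% = plate median of test compound wells and 100% = 1 µM Z-Phe-Ala-diazomethylketone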
UCH37 DUB inh – human UCH37 deubiquitinating enzyme inhibition | purified proteasome/UCH37, Ub-AMC cleavage fluorescence | inhibition, % (test concentration not listed) | actives 0.33% (n = 330,000);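 active means mean inhibition over replicate wells above about 20%, limit read from the data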;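 further: 0% = compound-free wells with enzyme and 100% = wells lacking proteasome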
Target sequence (Q9Y5K5 whole entry, looked up): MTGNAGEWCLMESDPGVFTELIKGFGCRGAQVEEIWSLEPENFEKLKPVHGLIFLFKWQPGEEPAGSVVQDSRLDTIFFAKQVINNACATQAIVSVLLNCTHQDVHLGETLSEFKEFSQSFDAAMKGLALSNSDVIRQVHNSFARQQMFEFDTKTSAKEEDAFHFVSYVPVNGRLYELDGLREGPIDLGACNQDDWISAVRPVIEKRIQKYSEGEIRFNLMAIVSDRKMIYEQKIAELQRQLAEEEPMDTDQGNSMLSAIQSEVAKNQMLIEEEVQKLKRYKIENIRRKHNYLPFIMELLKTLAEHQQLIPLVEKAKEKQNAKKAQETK
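Reagent: Ub-AMC substrate; assay system: Proteasome-associated human UCH37 deubiquitinase; controls: no-proteasome and no-compound wells; read-out: % inhibition of Ub-AMC cleavage fluorescence; timing: 30 min preincubation with enzyme, 25 min cleavage at room temperature; signal: AMC fluorescence from Ub-AMC cleavage, excitation 355 nm, emission 460 nm; buffer or medium: Tris-HCl pH 7.4 plus ovalbumin, ATP-MgCl2, DTT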
Neddylation inh – inhibitors of human cullin neddylation; P61081+Q13564; TR-FRET cullin neddylation, biochemical; inhibition, % at 25 µM; actives 0.58% (n = 360,000); AID 651699; in the data active means inhibition above about 36%
UCH37 confirm – confirmation of human UCH37 deubiquitinating enzyme inhibitors | shares compounds with UCH37 DUB inh | Proteasome-bound UCH37, Ub-AMC cleavage fluorescence | inhibition, % at 20 µM | actives 27% (n = 480) | AID 624100;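 active means average inhibition over replicates above about 50%, so the earlier screening hit is confirmed, limit read from the data; inactive means the rest, counted as false positives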;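 further: based on cleavage rate fitted by regression over a 30 min kinetic read; 0% = proteasome plus Ub-AMC and 100% = Ub-AMC without proteasome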
* marks the source's active call; other numbers are inactive results; i = inactive; / = no result shown.

SMILES	UBC9 SUMO inh	CTSL1 counter	UCH37 DUB inh	Neddylation inh	UCH37 confirm
CCCOc1ccc(C2=CC(=O)C[C@H](c3ccc(OC)cc3)C2)cc1	/	/	35.6*	-47.0	-2.3
O=c1[nH]c(Nc2ccccc2)cc2cc(Br)ccc12	/	61.0*	43.7*	-105.2	19.2
CCOC(=O)C1CCCc2c1[nH]c1c(C(N)=O)cccc21 (stereo not given)	-13.8	-2.1	53.2*	18.6	-13.5
CN(C(=NS(=O)(=O)c1ccccc1)c1ccccc1)S(=O)(=O)c1ccccc1	/	/	1.8	/	/
O=C(O)CC1SC(=NN=Cc2ccc([N+](=O)[O-])cc2)N(c2ccc(O)cc2)C1=O (stereo not given)	/	/	15.3	/	/
CCCCCCCCCC(=O)NN=C(C)c1cccnc1	/	/	6.3	/	/
O=C(NN=Cc1cc(Cl)cc([N+](=O)[O-])c1O)c1ccc2c(c1)OCO2	/	/	8.0	/	/
CC(C)Oc1ccc(C=NNC(=O)c2ccc(N(Cc3ccccc3)S(C)(=O)=O)cc2)cc1	/	/	0.9	/	/
COC(=O)c1cc(C)nc2c1C(=O)C(=O)C=C2N1CCOCC1	98.7*	109.7*	100.2*	-45.9	100.4*
O=c1[nH]cc(N=Cc2cc(Cl)cc(Cl)c2O)c(=O)[nH]1	56.7*	-1.9	5.1	41.6*	/
Nc1c(C(=O)Nc2ccc(F)cc2)sc2nc(-c3ccco3)ccc12	74.5*	3.3	-50.6	34.9	/
NC(=O)c1cnn2c(C(F)(F)F)cc(-c3ccccc3)nc12	25.8	-1.4	-29.9	27.3	/
S=c1[nH]ncn1N=Cc1cccc(Oc2ccccc2)c1	/	/	5.3	/	/
NN1C(=O)/C(=C\c2ccco2)SC1=S	91.4	2.0	6.5	2.9	/
CSc1nc(Oc2ccc(Cl)cc2)c2sccc2n1	14.2	2.4	36.1*	-27.1	16.3
O=c1/c(=C\c2cc([N+](=O)[O-])cc([N+](=O)[O-])c2O)sc2nc3ccccc3n12	25.7	4.1	/	-32.3	/
COC(=O)c1ccc(-c2ccc(C(c3c(C)[nH][nH]c3=O)c3c(C)[nH][nH]c3=O)o2)cc1	28.0	-1.7	44.9*	-10.0	67.2*
Cc1cccc(N2C(=O)N3[C@@H]4c5ccccc5OC[C@@H]4[C@@H](c4ccccc4)[C@]3(C)C2=O)c1	11.5	-1.3	2.4	5.4	/
CC(=O)NC1=C(NC2CCS(=O)(=O)C2)C(=O)c2ccccc2C1=O (stereo not given)	-17.3	0.8	28.1*	-45.5	26.5
CCCCCc1ccc(OCCC[n+]2ccccc2)c(CCCCC)c1	13.9	1.5	29.8*	-4.8	36.1
CCOc1cc(C(c2c(C)[nH][nH]c2=O)c2c(C)[nH][nH]c2=O)ccc1O	4.6	4.4	57.8*	0.3	39.8
COc1cccc(/C=N/NC(=O)c2cc(-c3ccccn3)nc3ccccc23)c1O	/	/	/	-35.8	/
Cc1ccccc1NS(=O)(=O)c1cc(C(=O)NCCC2=CCCCC2)ccc1C	-11.4	-2.7	39.8*	14.9	41.4
O=C(Nc1sc2c(c1C(=O)O)CCCCC2)c1cccnc1	12.8	-0.8	7.2	2.6	/
Cc1ccccc1NC(=S)NN=CC(C)c1ccccc1 (stereo not given)	/	/	1.5	/	/
SMILES	UBC9 SUMO inh	CTSL1 counter	UCH37 DUB inh	Neddylation inh	UCH37 confirm
O=C(NN=Cc1ccccn1)c1ccc(NC(=O)c2cccc([N+](=O)[O-])c2)cc1	/	/	5.5	/	/
COc1ccc(NC(=O)/C(C#N)=C\c2ccc(N3CCOCC3)o2)cc1	-17.6	10.4	27.2*	i	14.2
CC(=O)ON=Cc1c(NCc2ccccc2)nc2c(C)cccn2c1=O	/	/	-75.2	/	/
CC(=O)Nc1ccc(SCC(=O)c2cc(C)n(C)c2C)cc1	-11.4	2.8	43.1*	-2.6	-3.5
COc1cc(C=NNc2ccc([N+](=O)[O-])cc2)ccc1OCC(=O)Nc1ccc(C)c(C)c1	/	/	-1.1	/	/
Cc1nn(-c2ccccc2)c(N)c1C1(O)C(=O)N(C(C)C)c2ccccc21 (stereo not given)	4.3	-2.0	-2.0	-2.4	/
CN(CC(=O)Nc1ccccc1Cl)C(=O)COC(=O)c1ccc([N+](=O)[O-])s1	/	/	75.8*	-44.3	12.9
Cc1ccccc1N=Nc1c(C)[nH]n(-c2ccccc2)c1=O	9.1	/	8.5	/	/
Cc1ccc(C2=NN(C(=O)c3cccs3)C(c3ccccc3O)C2)cc1 (stereo not given)	27.2	1.9	-1.1	18.5	/
CN1C2CCC1/C(=C/c1cccn1C)C(=O)/C2=C\c1cccn1C	28.0	7.2	29.4*	-194.9	15.1
CC(=O)Nc1ccc(OCCC[n+]2ccccc2)cc1	-7.6	1.8	1.9	-8.0	/
CC(C)OCCOc1ccc2oc(-c3ccco3)cc(=O)c2c1	46.0	3.3	i	/	/
Oc1cc2c(c(Cl)c1O)CCNCC2c1ccccc1 (stereo not given)	/	-1.5	4.6	-3.3	/
O=C(Nc1ccc2oc(-c3ccc4ccccc4c3)nc2c1)c1ccc2c(c1)OCCO2	54.8*	1.8	-207.1	/	/
CC[n+]1c(/C=C/c2c[nH]c3ccccc23)ccc2cc(C)ccc21	31.0	/	29.4*	/	41.5
Cc1ccc(C(=O)ONc2ccc(N=NC(=O)c3ccccc3O)cc2)cc1	-10.0	-5.2	26.6*	-32.4	30.6
Cc1cccc(C(=O)N2CCCCCC2)c1	6.0	0.4	28.1	10.3	41.8
Cc1ccc(C(=O)NN=Cc2cc(Br)c(Br)o2)cn1	/	/	27.8*	/	13.3
CCCCCCCCCCCCCCCC[n+]1ccccc1	/	/	79.2*	3.4	97.4*
O=C1N[C@H](Cc2ccccc2)COC(=O)[C@@H](Cc2ccc(F)cc2)CC/C=C/C[C@H]1CC(=O)N(CCO)Cc1ccccc1	/	/	22.2*	-25.1	/
Cc1ccc2nc(-c3cccc(NC(=O)c4ccc5c(c4)OCCO5)c3)oc2c1	18.0	2.5	1.2	25.0	/
CC(=Nc1ccc(C)cc1C)c1sc2ccccc2c1O	-7.9	-2.2	2.9	43.7*	/
COC(=O)C1=C(C)OC(N)=C(C#N)C1c1cccnc1 (stereo not given)	4.1	-1.6	5.6	2.1	/
CN1CCS/C1=C/C=C1\SC(=S)N(CC(=O)O)C1=O	-8.5	8.5	37.6*	i	30.1
Cc1cc(N2CCCC2)ccc1/C=C1/C(=O)N(C)C(=S)N1C	12.2	-0.9	/	-30.6	/
C=C(C)CSc1nc2ncccc2[nH]1	14.1	-2.2	0.9	1.9	/
Nc1ccc(C(=O)OCC(=O)N2CCOCC2)cc1[N+](=O)[O-]	13.0	-5.3	37.6*	-40.5	7.5
O=C(O)Cn1c2ccccc2c2nc3ccccc3nc21	/	/	/	18.5	/
CN(Cc1ccccc1)C(=O)c1cccc(NC(=O)Cc2ccc([N+](=O)[O-])cc2)c1	/	/	41.0*	-39.6	9.3

Screens as filed in PubChem BioAssay.
